Results: PMC7106486 (Science translational medicine, 2019)

Tests used:
[1] = tested on: murine back skin treated with S. aureus; assay: Transepidermal water loss; assay type: in vivo, mouse C57BL/6; details: synthetic autoinducing peptide 10 μg with S. aureus 1 × 10^7 CFU, 48 hours
Outline: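 Back skin of 8-week male C57BL/6 mice depilated (shave plus Nair 2 min), allowed 48 h barrier recovery. S. aureus USA300 LAC agr type I (1 × 10^7 CFU, 100 μl 3% TSB) plus synthetic autoinducing peptide (10 μg, DMSO) applied on 2-cm2 gauze under Tegaderm for 48 h. Transepidermal water loss measured by Tewameter on treated skin; n = 5.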

[2] = tested on: S. aureus USA300 LAC agr type I P3-YFP; assay: S. aureus agr activity, P3-YFP reporter, in vitro; assay type: cell-based; details: synthetic peptide, overnight culture
[3] = tested on: clinical S. aureus strains expressing PSMα; assay: Protection against clinical S. aureus strains expressing PSMα
[4] = tested on: Klk6 and cytokine (Il6, Il17a, Il17f) mRNA in murine skin; assay: Klk6 and cytokine mRNA expression on murine skin; assay type: in vivo, mouse C57BL/6; details: synthetic autoinducing peptide 10 μg with S. aureus 1 × 10^7 CFU, 48 hours
Outline: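 Male C57BL/6 mice, 8 weeks old, shaved and Nair-depilated (2 min), then rested 48 h. S. aureus USA300 LAC (agr type I, from 18 h cultures in 3% TSB at 37°C), 1 × 10^7 CFU in 3% TSB (100 μl), applied with synthetic autoinducing peptide (10 μg, DMSO) on 2-cm2 gauze under Tegaderm to back skin for 48 h. Applied CFU confirmed next day; n = 5.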

## S-Y-N-V-c(C-G-G-Y-F) [S. hominis C5 autoinducing peptide]
[1]
  TEWL on murine skin (in words): inhibited TEWL
[2]
  inhibition of S. aureus agr activity (in words): potently inhibited S. aureus agr activity in a dose-dependent manner
[2]; listed as SYNVCGGYF
  inhibition of S. aureus agr activity (in words): highly potent inhibitor of S. aureus agr activity
[3]
  protection against clinical S. aureus strains (in words): protective against clinical S. aureus strains expressing PSMα
[4]
  Klk6 expression on murine skin (in words): inhibited TEWL, Klk6
